Assay results: ChEMBL document CHEMBL4024789, “Neutral Porphyrin Derivative Exerts Anticancer Activity by Targeting Cellular Topoisomerase I (Top1) and Promotes Apoptotic Cell Death without Stabilizing Top1-DNA Cleavage Complexes” (J Med Chem, 2018)
pEC50, pIC50: −log10 of the molar value. Activity calls are given as the source filed them. No cut-off for these calls is given here.

Columns and labels:
[1] = target: T1, DNA topoisomerase 1 (Homo sapiens, UniProt P11387); test: (§1) Inhibition of recombinant human topoisomerase-1 expressed in baculovirus infected sf9 cells using supercoiled pBS SK(+) DNA as substrate preincubated for 5 mins followed by substrate addition measured after 15 mins by ethidium bromide staining based agarose gel electrophoresis method
T1 sequence (P11387 whole entry): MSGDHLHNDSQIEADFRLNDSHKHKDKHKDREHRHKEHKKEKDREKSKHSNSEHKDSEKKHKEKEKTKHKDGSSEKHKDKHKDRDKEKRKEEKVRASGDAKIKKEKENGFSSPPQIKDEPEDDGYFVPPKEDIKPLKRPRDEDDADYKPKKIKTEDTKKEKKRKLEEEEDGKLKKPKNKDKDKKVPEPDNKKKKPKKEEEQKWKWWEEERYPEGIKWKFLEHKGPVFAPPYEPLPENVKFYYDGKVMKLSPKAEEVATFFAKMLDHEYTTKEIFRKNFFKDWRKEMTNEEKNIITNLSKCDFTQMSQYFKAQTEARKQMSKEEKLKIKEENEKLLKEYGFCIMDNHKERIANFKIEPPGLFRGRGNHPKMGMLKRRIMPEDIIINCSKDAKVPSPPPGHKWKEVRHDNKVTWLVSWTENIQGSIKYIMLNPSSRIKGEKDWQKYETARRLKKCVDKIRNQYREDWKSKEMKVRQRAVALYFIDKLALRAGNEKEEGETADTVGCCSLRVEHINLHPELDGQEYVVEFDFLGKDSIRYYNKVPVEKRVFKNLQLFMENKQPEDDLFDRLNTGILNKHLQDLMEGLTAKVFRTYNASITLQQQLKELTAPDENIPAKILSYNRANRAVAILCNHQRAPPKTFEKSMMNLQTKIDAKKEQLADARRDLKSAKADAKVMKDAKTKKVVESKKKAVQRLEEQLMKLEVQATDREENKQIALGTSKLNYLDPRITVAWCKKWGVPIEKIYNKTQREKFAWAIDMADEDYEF
Outline: (§2)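 Relaxation assay: 90 fmol supercoiled pBS (SK+) DNA with 30 fmol recombinant Top1 (Sf-9/baculovirus). Compound either preincubated with Top1 for 5 min before DNA addition, or added simultaneously with DNA; then 37 °C for 15 min. Vehicle 2% DMSO. Read on 1% agarose gel. EC50 from mean ± SD of three experiments.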

[2] = target: T2, DNA topoisomerase 1 (Homo sapiens) (UniProt P11387); test: as §1, with “cells at 1 uM” for “cells”, “method relative to control” for “method”; outline: as §2
T2 sequence (whole entry): T1 sequence (P11387 whole entry)

[3] = target: T2, DNA topoisomerase 1 (Homo sapiens); test: Inhibition of recombinant human EGFP-tagged topoisomerase-1- DNA cleavage complex formation at 20 uM after 10 mins by FRAP assay
Outline: (§3)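 FRAP in living MCF7 cells transiently expressing EGFP-human Top1, 37 °C chamber. Treatment was CPT 5 μM or compound 20 μM for 10 min, or CPT for 10 min then compound for 10 min. A subnuclear spot was bleached for 30 ms at 488 nm; curves normalized to the prebleach signal.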

[4] = target: T2, DNA topoisomerase 1 (Homo sapiens); test: Inhibition of CPT-induced recombinant human EGFP-tagged topoisomerase-1- DNA cleavage complex formation assessed as restoration of Top1 mobility at 20 uM after 10 mins by FRAP assay; parameters: scale not given: the % may be the effect or the level left; outline: as §3
[5] = target: T2, DNA topoisomerase 1 (Homo sapiens); test: as §1, with “Reversible inhibition” for “Inhibition”, “cells at 1 uM” for “cells”, “addition and subsequent 40 fold compound dilution” for “addition”
Outline: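 Recombinant Top1 (100 fmol) preincubated with 1 μM compound for 5 min at 37 °C in relaxation buffer. Mixture diluted 5-, 10-, 20- or 40-fold (final 0.2–0.025 μM), then 50 fmol pBS (SK+) DNA added and incubated 15 min at 37 °C. Three repeats performed.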

[6] = test system: MCF7; test: Induction of apoptosis in human MCF7 cells at 10 to 20 uM after 12 hrs by Annexin V-FITC/propidium iodide staining based confocal laser microscopic method relative to control; format: functional
Outline: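 MCF7 cells exposed 12 h, with or without NAC (10 mM) 30 min pretreatment. Phosphatidylserine detected with annexin V-FITC, nuclei counterstained with PI, confocal imaging; annexin V-positive cells counted from ~100 cells (average ± SEM).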

[7] = target: T2, DNA topoisomerase 1 (Homo sapiens); test: Induction of proteasome-mediated topoisomerase-1 degradation in human MCF7 cells at 10 uM by Western blot method; format: cell-based; details: TDE = time-dependent effect
Outline: (§4)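 Whole-cell extracts of MCF7 cells treated with 10 μM for the indicated times, or preincubated with MG132 (100 nM) for 4 h before 12 h compound exposure. Top1 detected by Western blot with mouse monoclonal anti-Top1 (C21).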

[8] = target: T2, DNA topoisomerase 1 (Homo sapiens); test: Induction of proteasome-mediated topoisomerase-1 degradation in human MCF7 cells at 10 uM up to 12 hrs in presence of proteasome inhibitor MG132 by Western blot method; format: cell-based; outline: as §4
[9] = test system: MCF7; test: Induction of DNA strand breaks in human MCF7 cells at 10 to 20 uM after 12 hrs by alkaline comet assay relative to control; format: functional
Outline: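 MCF7 cells exposed 12 h; some pretreated with NAC (10 mM) for 30 min first. Alkaline comet assay; mean comet tail scored over 20–25 cells (average ± SEM).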

[10] = test system: MCF7; test: Induction of DNA strand breaks in human MCF7 cells at 20 uM after 12 hrs in presence of ROS inhibitor NAC by alkaline comet assay relative to control; format: functional, cell-based
Outline: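 MCF7 cells treated 12 h, with or without 30 min pretreatment with NAC (10 mM). Strand breaks measured by alkaline comet assay; mean comet tail calculated for 20–25 cells (average ± SEM).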

[11] = test system: MCF7; test: Induction of apoptosis in human MCF7 cells at 10 to 20 uM after 12 hrs in presence of ROS inhibitor NAC by Annexin V-FITC/propidium iodide staining based confocal laser microscopic method relative to control; format: functional, cell-based
Outline: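 MCF7 cells treated for 12 h, with or without 30 min pretreatment with NAC (10 mM). Phosphatidylserine stained with annexin V-FITC, nuclei counterstained with propidium iodide, imaged by confocal microscopy. Annexin V(+) fraction scored from about 100 cells (average ± SEM).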

[12] = Cytotoxicity against human NIH:OVCAR3 cells assessed as reduction in cell viability by MTT assay; format: functional, cell-based; details: OVCAR-3
Outline: (§5)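 Survival of each cell line measured across a range of compound concentrations. Percent inhibition of viability at each concentration calculated against untreated control and IC50 estimated. MEFs were TDP1+/+ and TDP1–/– primary cells. Mean ± SD of at least three experiments in duplicate.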

[13] = test system: HEK293; test: Cytotoxicity against HEK293 cells assessed as reduction in cell viability by MTT assay; format: cell-based; details: Homo sapiens; outline: as §5
[14] = test system: MEF; test: Cytotoxicity against TDP1+/+ MEF assessed as reduction in cell viability by MTT assay; format: cell-based; details: Mus musculus; outline: as §5
[15] = test system: MCF7; test: Cytotoxicity against human MCF7 cells transfected with control SiRNA assessed as reduction in cell viability by MTT assay; format: functional, cell-based
Outline: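 MCF7 cells transfected with Top1 or control siRNA for 72 h; knockdown confirmed by Western blot with actin as loading control. Percent survival then plotted against compound concentration.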

- pEC50 [1]: 6.42
- inhibition [2]: 85 to 99%
- inhibition [3]: Active
- Activity [4]: 12 to 15%
- inhibition [5]: Active
- Activity [7]: Tde
- Activity [8]: inactive
SMILES: CN(C)c1ccc(-c2c3nc(c(-c4ccc(N(C)C)cc4)c4ccc([nH]4)c(-c4ccc(C(=O)O)cc4)c4nc(c(-c5ccc(C(=O)O)cc5)c5ccc2[nH]5)C=C4)C=C3)cc1
- fold change (FC) [6]: 7
- fold change (FC) [9]: 8
- Activity [10]: inactive
- Activity [11]: inactive
- pIC50 [12]: 5.28
- pIC50 [13]: < 5.00
- pIC50 [14]: < 5.00
- pIC50 [15]: 5.65
